From ChEMBL document CHEMBL1156857, “N-Acetamideindolecarboxylic acid allosteric 'finger-loop' inhibitors of the hepatitis C virus NS5B polymerase: discovery and initial optimization studies” (Bioorg Med Chem Lett, 2010)
Values after ≈ are worked out from the molar mass of the structure shown.

What was measured:
[1] = Inhibition of histidine-tagged HCV NS5Bdelta21 by scintillation proximity assay; parameters: species or system Hepacivirus hominis
Summary of the method: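 Soluble truncated NS5B at 12 nM. Reaction contains 0.01% w/v BSA, with no dodecyl-β-D-maltoside or IGEPAL. Other conditions follow an earlier method. IC50 is the mean of duplicate experiments on two separate weighings.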

[2] = Inhibition of calf thymus DNA-directed RNA polymerase 2; parameters: species or system Bos taurus
Hepatitis C virus = test: Antiviral activity against Hepatitis C virus subtype 1b infected in human Huh7 cells assessed as inhibition of viral RNA replication; type: functional, organism-based, Hepacivirus hominis, genotype 1b, Huh-7; conditions: Hepatitis C virus, genotype 1b, Huh-7; read-out: EC50
Summary of the method: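 Stable subgenomic HCV genotype 1b replicon in Huh-7 cells carrying a modified luciferase reporter. EC50 from duplicate or more determinations. Some inhibitors were also run in a 72 h replicon format, with HCV RNA normalized to total cellular RNA. Cytotoxicity checked as TC50.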

[3] = Lipophilicity, log D at pH 7.4; type: physicochemical; conditions: buffer
Caco-2 = test: (§1) Permeability from apical to basolateral side of the human Caco-2 cells at pH 7.4; type: ADME, cell-based; conditions: caco-2, pH 7.4, BLD = below limit of detection
Summary of the method: (§2)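 Caco-2 permeability measured in the apical-to-basal direction at pH 7.4.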

[4] = Half life in human liver microsomes at 2 uM; type: ADME, Microsome
Summary of the method: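 Human liver microsomes incubated with test compound at 2 µM. Stability reported as T1/2 in min.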

[5] = Equilibrium solubility at pH 7.2 with amorphous solid after 24 hrs by shake flask method; type: physicochemical; conditions: buffer
[6] = as §1; type: ADME, cell-based; conditions: Caco-2, pH 7.4, read-out: permeability; summary of the method: as §2
Cytochrome P450 2C19 = Cytochrome P450 2C19 (Homo sapiens, UniProt P33261); test: Inhibition of CYP2C19; type: ADME
Chain of Cytochrome P450 2C19 (P33261 whole entry): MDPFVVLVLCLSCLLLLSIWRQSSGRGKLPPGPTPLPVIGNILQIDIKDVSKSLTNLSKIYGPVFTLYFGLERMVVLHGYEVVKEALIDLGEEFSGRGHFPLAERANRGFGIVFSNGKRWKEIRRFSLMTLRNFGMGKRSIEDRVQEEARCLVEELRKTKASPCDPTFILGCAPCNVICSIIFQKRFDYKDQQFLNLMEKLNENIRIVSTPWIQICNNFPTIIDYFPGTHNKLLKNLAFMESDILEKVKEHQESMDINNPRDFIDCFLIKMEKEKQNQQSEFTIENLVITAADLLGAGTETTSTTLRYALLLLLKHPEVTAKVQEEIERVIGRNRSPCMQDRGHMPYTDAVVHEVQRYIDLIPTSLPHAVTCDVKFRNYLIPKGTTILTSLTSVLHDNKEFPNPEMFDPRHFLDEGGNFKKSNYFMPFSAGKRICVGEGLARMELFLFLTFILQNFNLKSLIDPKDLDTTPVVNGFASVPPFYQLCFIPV
Summary of the method: (§3)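 IC50s measured against CYP 1A2, 2C9, 2C19, 2D6 and 3A4 isozymes. The value reported is the lowest IC50, taken against the most sensitive isozyme.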

Cytochrome P450 2C9 = Cytochrome P450 2C9 (Homo sapiens, UniProt P11712); test: Inhibition of CYP2C9; type: ADME; summary of the method: as §3
Chain of Cytochrome P450 2C9 (P11712 whole entry): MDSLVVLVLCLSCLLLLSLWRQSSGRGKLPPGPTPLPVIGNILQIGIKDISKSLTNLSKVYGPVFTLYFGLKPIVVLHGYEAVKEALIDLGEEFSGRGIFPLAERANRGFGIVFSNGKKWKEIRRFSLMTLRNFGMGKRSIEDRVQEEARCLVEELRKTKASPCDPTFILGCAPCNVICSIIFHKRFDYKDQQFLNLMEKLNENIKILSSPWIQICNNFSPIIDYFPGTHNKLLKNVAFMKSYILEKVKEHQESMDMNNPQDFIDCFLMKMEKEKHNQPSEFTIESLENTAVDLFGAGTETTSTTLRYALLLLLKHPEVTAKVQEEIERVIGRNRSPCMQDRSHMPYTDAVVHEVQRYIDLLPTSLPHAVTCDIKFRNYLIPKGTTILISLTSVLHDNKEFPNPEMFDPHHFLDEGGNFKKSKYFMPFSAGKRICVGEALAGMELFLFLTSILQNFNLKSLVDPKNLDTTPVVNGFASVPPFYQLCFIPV

[7] = Half life in rat liver microsomes at 2 uM; type: ADME, Microsome
Cytochrome P450 3A4 = Cytochrome P450 3A4 (Homo sapiens, UniProt P08684); test: Inhibition of CYP3A4; type: ADME; summary of the method: as §3
Chain of Cytochrome P450 3A4 (P08684 whole entry): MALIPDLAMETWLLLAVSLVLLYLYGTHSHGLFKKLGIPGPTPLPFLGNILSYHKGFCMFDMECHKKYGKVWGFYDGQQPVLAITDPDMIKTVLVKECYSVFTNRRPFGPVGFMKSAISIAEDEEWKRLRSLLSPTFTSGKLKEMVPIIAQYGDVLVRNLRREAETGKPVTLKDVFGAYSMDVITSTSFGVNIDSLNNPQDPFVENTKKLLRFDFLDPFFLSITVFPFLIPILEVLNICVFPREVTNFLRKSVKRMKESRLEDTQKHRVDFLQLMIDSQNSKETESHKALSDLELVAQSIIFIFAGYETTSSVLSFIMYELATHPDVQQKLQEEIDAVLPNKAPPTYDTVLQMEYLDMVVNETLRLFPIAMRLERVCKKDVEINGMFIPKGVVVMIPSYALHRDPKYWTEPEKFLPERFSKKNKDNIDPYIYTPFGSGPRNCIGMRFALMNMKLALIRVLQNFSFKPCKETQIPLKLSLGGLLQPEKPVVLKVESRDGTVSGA

| SMILES | IC50 [1] [nM] | IC50 [2] [µM] | EC50 (Hepatitis C virus) [nM] | also measured |
| --- | --- | --- | --- | --- |
| CN(C)C(=O)Cn1c(-c2ccco2)c(C2CCCCC2)c2ccc(C(=O)O)cc21 | 40 | > 250 | 1500 | – |
| O=C(O)c1ccc2c(C3CCCCC3)c(-c3ccoc3)n(CC(=O)N3CCC(CCO)CC3)c2c1 | 70 | > 250 | 1300 | – |
| COCCN(C)C(=O)Cn1c(-c2ccoc2)c(C2CCCCC2)c2ccc(C(=O)O)cc21 | 50 | > 250 | 1300 | – |
| Cn1c(-c2ccoc2)c(C2CCCCC2)c2ccc(C(=O)O)cc21 | 16 | – | 4200 | logD [3]: 3.26 |
| O=C(O)c1ccc2c(C3CCCCC3)c(-c3cc4ccccc4s3)n(CC(=O)N3CCC(N4CCCC4)CC3)c2c1 | 160 | > 250 | 1000 | – |
| CN(CCO)C(=O)Cn1c(-c2ccoc2)c(C2CCCCC2)c2ccc(C(=O)O)cc21 | 20 | > 250 | 1500 | permeability (Caco-2): BLD; half-life at 2 µM [4]: 275 min; solubility thermodynamic at 24 h [5]: 1300 µg/mL (≈ 3060 µM) |
| O=C(O)c1ccc2c(C3CCCCC3)c(-c3ccsc3)n(CC(=O)N3CCC(N4CCCC4)CC3)c2c1 | 30 | > 250 | 1000 | – |
| CN(C)CCN(C)C(=O)Cn1c(-c2ccoc2)c(C2CCCCC2)c2ccc(C(=O)O)cc21 | 20 | > 250 | 440 | – |
| CN(C)C(=O)Cn1c(-c2cc3ccccc3s2)c(C2CCCCC2)c2ccc(C(=O)O)cc21 | 210 | > 250 | 2500 | – |
| O=C(O)c1ccc2c(C3CCCCC3)c(-c3ccsc3)n(CC(=O)N3CCOCC3)c2c1 | 40 | > 250 | 330 | – |
| CN(C)C(=O)Cn1c(-c2ccccn2)c(C2CCCCC2)c2ccc(C(=O)O)cc21 | 240 | > 250 | 3400 | – |
| CN(C)C(=O)Cn1c(-c2ccccc2)c(C2CCCCC2)c2ccc(C(=O)O)cc21 | 40 | > 250 | 1400 | – |
| O=C(O)c1ccc2c(C3CCCCC3)c(-c3ccoc3)n(CC(=O)N3CCC(O)CC3)c2c1 | 20 | > 250 | 2000 | – |
| O=C(O)c1ccc2c(C3CCCCC3)c(-c3cccs3)n(CC(=O)N3CCC(N4CCCC4)CC3)c2c1 | 20 | > 250 | 460 | Papp A→B [6]: 0.2 ×10⁻⁶ cm/s; half-life at 2 µM [4]: > 300 min; IC50 (Cytochrome P450 2C19): ≥ 11 µM; solubility thermodynamic at 24 h [5]: 60 µg/mL (≈ 115 µM) |
| O=C(O)c1ccc2c(C3CCCCC3)c(-c3ccoc3)n(CC(=O)N3CCOCC3)c2c1 | 30 | > 250 | 600 | Papp A→B [6]: 5.2 ×10⁻⁶ cm/s; half-life at 2 µM [4]: > 300 min; IC50 (Cytochrome P450 2C9): ≥ 24 µM; half-life at 2 µM [7]: 288 min; solubility thermodynamic at 24 h [5]: 105 µg/mL (≈ 241 µM) |
| CN1CCC(N(C)C(=O)Cn2c(-c3ccoc3)c(C3CCCCC3)c3ccc(C(=O)O)cc32)CC1 | 20 | > 250 | 130 | Papp A→B [6]: 0.2 ×10⁻⁶ cm/s; half-life at 2 µM [4]: > 300 min; solubility thermodynamic at 24 h [5]: 290 µg/mL (≈ 607 µM) |
| CN1CCCN(C(=O)Cn2c(-c3ccoc3)c(C3CCCCC3)c3ccc(C(=O)O)cc32)CC1 | 20 | > 250 | 330 | – |
| O=C(O)c1ccc2c(C3CCCCC3)c(-c3ccco3)n(CC(=O)N3CCOCC3)c2c1 | 40 | > 250 | 1000 | – |
| CNC(=O)Cn1c(-c2ccoc2)c(C2CCCCC2)c2ccc(C(=O)O)cc21 | 50 | > 250 | 2000 | – |
| CN(C)C(=O)Cn1c(-c2ccoc2)c(C2CCCCC2)c2ccc(C(=O)O)cc21 | 20 | > 250 | 800 | logD [3]: 1.45; Papp A→B [6]: 12.8 ×10⁻⁶ cm/s; half-life at 2 µM [4]: 250 min; IC50 (Cytochrome P450 3A4): >= 26 uM; solubility thermodynamic at 24 h [5]: 240 µg/mL (≈ 608 µM) |
| O=C(O)c1ccc2c(C3CCCCC3)c(-c3ccccc3)n(CC(=O)N3CCOCC3)c2c1 | 70 | > 250 | 700 | – |

| SMILES | IC50 [1] [nM] | IC50 [2] [µM] | EC50 (Hepatitis C virus) [nM] | also measured |
| --- | --- | --- | --- | --- |
| O=C(O)c1ccc2c(C3CCCCC3)c(-c3ccoc3)n(CC(=O)N3CCN(CCO)CC3)c2c1 | 20 | > 250 | 1300 | – |
| CN(C)C(=O)Cn1c(-c2cccs2)c(C2CCCCC2)c2ccc(C(=O)O)cc21 | 20 | > 250 | 600 | – |
| O=C(O)c1ccc2c(C3CCCCC3)c(-c3cnccn3)n(CC(=O)N3CCC(N4CCCC4)CC3)c2c1 | 60 | > 250 | 10000 | – |
| O=C(O)c1ccc2c(C3CCCCC3)c(-c3ccco3)n(CC(=O)N3CCC(N4CCCC4)CC3)c2c1 | 30 | > 250 | 1200 | – |
| CN(C)CCCN(C)C(=O)Cn1c(-c2ccoc2)c(C2CCCCC2)c2ccc(C(=O)O)cc21 | 20 | > 250 | 580 | – |
| CC(C)N1CCN(C(=O)Cn2c(-c3ccoc3)c(C3CCCCC3)c3ccc(C(=O)O)cc32)CC1 | 40 | > 250 | 830 | Papp A→B [6]: 7 ×10⁻⁶ cm/s; half-life at 2 µM [4]: > 300 min; IC50 (Cytochrome P450 3A4; read-out: IC50): ≥ 8 µM; solubility thermodynamic at 24 h [5]: 18 µg/mL (≈ 37.7 µM) |
| CCN(CC)CCN(C)C(=O)Cn1c(-c2ccoc2)c(C2CCCCC2)c2ccc(C(=O)O)cc21 | 30 | > 250 | 460 | – |
| CC(C)N(C)C(=O)Cn1c(-c2ccoc2)c(C2CCCCC2)c2ccc(C(=O)O)cc21 | 30 | > 250 | 800 | – |
| O=C(O)c1ccc2c(C3CCCCC3)c(-c3cccs3)n(CC(=O)N3CCOCC3)c2c1 | 30 | > 250 | 600 | – |
| O=C(O)c1ccc2c(C3CCCCC3)c(-c3cc4ccccc4s3)n(CC(=O)N3CCOCC3)c2c1 | 160 | > 250 | 1100 | – |
| O=C(O)c1ccc2c(C3CCCCC3)c(-c3ccccc3)n(CC(=O)N3CCC(N4CCCC4)CC3)c2c1 | 40 | > 250 | 380 | Papp A→B [6]: < 0.1 ×10⁻⁶ cm/s; half-life at 2 µM [4]: 111 min; solubility thermodynamic at 24 h [5]: 47 µg/mL (≈ 91.5 µM) |
| CN(C)C(=O)Cn1c(-c2ccsc2)c(C2CCCCC2)c2ccc(C(=O)O)cc21 | 40 | > 250 | 640 | – |
| O=C(O)c1ccc2c(C3CCCCC3)c(-c3ccoc3)n(CC(=O)N3CCC(N4CCCCC4)CC3)c2c1 | 30 | > 250 | 780 | – |
| O=C(O)c1ccc2c(C3CCCCC3)c(-c3ccoc3)n(CC(=O)N3CCC(C(=O)O)CC3)c2c1 | 30 | > 250 | > 94000 | – |
| CN1CCN(C(=O)Cn2c(-c3ccoc3)c(C3CCCCC3)c3ccc(C(=O)O)cc32)CC1 | 40 | > 250 | 450 | Papp A→B [6]: 1.7 ×10⁻⁶ cm/s; half-life at 2 µM [4]: 70 min; solubility thermodynamic at 24 h [5]: 7 µg/mL (≈ 15.6 µM) |
| CCN1CCN(C(=O)Cn2c(-c3ccoc3)c(C3CCCCC3)c3ccc(C(=O)O)cc32)CC1 | 30 | > 250 | 410 | Papp A→B [6]: 6.5 ×10⁻⁶ cm/s; half-life at 2 µM [4]: > 300 min; IC50 (Cytochrome P450 3A4; read-out: IC50): ≥ 16 µM; solubility thermodynamic at 24 h [5]: 12 µg/mL (≈ 25.9 µM) |
| CC(C)N(C(=O)Cn1c(-c2ccoc2)c(C2CCCCC2)c2ccc(C(=O)O)cc21)C(C)C | 70 | > 250 | 2300 | – |
| CN(CCc1ccncc1)C(=O)Cn1c(-c2ccoc2)c(C2CCCCC2)c2ccc(C(=O)O)cc21 | 30 | > 250 | 630 | – |
| O=C(O)c1ccc2c(C3CCCCC3)c(-c3ccoc3)n(CC(=O)N3CCC(N4CCCC4)CC3)c2c1 | 20 | > 250 | 380 | Papp A→B [6]: 1.4 ×10⁻⁶ cm/s; half-life at 2 µM [4]: > 300 min; solubility thermodynamic at 24 h [5]: 79 µg/mL (≈ 157 µM) |
| CCCN(C)C(=O)Cn1c(-c2ccoc2)c(C2CCCCC2)c2ccc(C(=O)O)cc21 | 50 | > 250 | 1700 | – |
